Measured values taken from ChEMBL document CHEMBL1914380, “Polyalkoxybenzenes from plants. 5. Parsley seed extract in synthesis of azapodophyllotoxins featuring strong tubulin destabilizing activity in the sea urchin embryo and cell culture assays” (J Med Chem, 2011).
Calls of active or inactive are those of the source. The calls are words filed in the database; no cut-off is given here.

Legend:
[1] = system: Paracentrotus lividus; assay: Antimitotic activity against Paracentrotus lividus embryo assessed as embryo spinning treated 10 to 25 mins post fertilization followed by 45 to 60 mins before the first mitotic cycle completion by sea urchin embryo assay; type: functional
[2] = system: Paracentrotus lividus; assay: Antimitotic activity against Paracentrotus lividus embryo assessed as cleavage arrest treated 10 to 25 mins post fertilization followed by 45 to 60 mins before the first mitotic cycle completion by sea urchin embryo assay; type: functional
[3] = system: Paracentrotus lividus; assay: Antimitotic activity against Paracentrotus lividus embryo assessed as cleavage alteration treated 10 to 25 mins post fertilization followed by 45 to 60 mins before the first mitotic cycle completion by sea urchin embryo assay; type: functional
[4] = system: A549; assay: Inhibition of microtubule polymerization in human A549 cells assessed as total disruption of interphase microtubule network at 1 uM after 8 hrs by immunofluorescence microscopy; type: cell-based
Procedure, shortened: (§1)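 A549 cells incubated 8 h with compound at 0.1, 0.5, 1 and 5 μM; DMSO vehicle as negative control. Microtubules labelled by indirect immunofluorescence and examined by fluorescence microscopy. Value is the concentration giving total interphase microtubule disassembly, from three independent experiments.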

[5] = system: A549; assay: Inhibition of microtubule polymerization in human A549 cells assessed as total disruption of interphase microtubule network at 5 uM after 8 hrs by immunofluorescence microscopy; type: cell-based; procedure, shortened: as §1
[6] = system: A549; assay: Inhibition of microtubule polymerization in human A549 cells assessed as total disruption of interphase microtubule network at 0.5 uM after 8 hrs by immunofluorescence microscopy; type: cell-based; procedure, shortened: as §1
[7] = system: A549; assay: Cytotoxicity against human A549 cells assessed as cell viability after 24 hrs by MTT assay; type: functional, cell-based; conditions: A549, 24 h
Procedure, shortened: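 A549 human lung carcinoma cells; growth inhibition measured by MTT assay. IC50 derived from dose-response curves, mean ± SD of three independent experiments.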

[8] = system: A549; assay: Inhibition of microtubule polymerization in human A549 cells assessed as total disruption of interphase microtubule network at 0.1 uM after 8 hrs by immunofluorescence microscopy; type: cell-based; procedure, shortened: as §1
[9] = system: Paracentrotus lividus; assay: Antimitotic activity against Paracentrotus lividus embryo assessed as cleavage arrest up to 4 uM […] followed by 45 to 60 mins before the first mitotic cycle completion by sea urchin embryo assay; type: functional, organism-based
[10] = system: Paracentrotus lividus; assay: Antimitotic activity against Paracentrotus lividus embryo assessed as cleavage alteration up to 4 uM […] followed by 45 to 60 mins before the first mitotic cycle completion by sea urchin embryo assay; type: functional, organism-based
[11] = system: Paracentrotus lividus; assay: Antimitotic activity against Paracentrotus lividus embryo assessed as embryo spinning up to 4 uM […] followed by 45 to 60 mins before the first mitotic cycle completion by sea urchin embryo assay; type: functional, organism-based
[12] = system: A549; assay: Cell cycle arrest in human A549 cells assessed as accumulation of cells in G2/M phase after 24 hrs by propidium iodide staining-based flow cytometry; type: functional; conditions: A549, 24 h
[13] = system: P388; assay: Cytotoxicity against mouse P388 cells assessed as cell viability after 48 hrs by trypan blue exclusion assay; type: functional, cell-based; conditions: P388, 48 h
[14] = system: A549; assay: Inhibition of microtubule polymerization in human A549 cells assessed as total disruption of interphase microtubule network at > 5 uM after 8 hrs by immunofluorescence microscopy; type: cell-based
[15] = system: A549; assay: Induction of apoptosis in human A549 cells assessed as necrotic cells at 10 to 100 nM after 48 hrs by annexin-V FITC/7-ADD staining-based flow cytometric analysis; type: functional, cell-based
[16] = system: A549; assay: Induction of apoptosis in human A549 cells assessed as early apoptotic cells at 10 to 100 nM after 48 hrs by annexin-V FITC/7-ADD staining-based flow cytometric analysis; type: functional, cell-based
[17] = system: A549; assay: Induction of apoptosis in human A549 cells assessed as late apoptotic cells at 10 to 100 nM after 48 hrs by annexin-V FITC/7-ADD staining-based flow cytometric analysis; type: functional, cell-based
[18] = system: Paracentrotus lividus; assay: Antimitotic activity against Paracentrotus lividus embryo assessed as cleavage alteration at 10 nM after 6 hrs post fertilization by microscopic analysis; type: functional, organism-based
[19] = system: Paracentrotus lividus; assay: Antimitotic activity against Paracentrotus lividus embryo assessed as formation of tuberculate egg at 100 nM after 6 hrs post fertilization by microscopic analysis; type: functional, organism-based

Compound | EC [1] [nM] | EC [2] [nM] | EC [3] [nM] | inhibition [4] | inhibition [5] | inhibition [6] | IC50 [7] [nM] | inhibition [8] | further results
COc1c(C2C3=C(COC3=O)Nc3cc4c(cc32)OCO4)cc2c(c1OC)OCO2 (stereo not drawn) | 4000 | 500 | 100 | – | – | – | – | – | –
OC1=C2C(=Nc3cc4c(cc3C2c2ccc3c(c2)OCO3)OCO4)CO1 (stereo not drawn) | 200 | 50 | 10 | – | – | – | – | – | –
COc1cc(C2C3=C(COC3=O)Nc3cc4c(cc32)OCO4)c(OC)c(OC)c1OC (stereo not drawn) | >10000 | 4000 | 1000 | Active | Active | Active | 299 | Active | –
COc1cc(C2C3=C(COC3=O)Nc3cn(C)nc32)cc(OC)c1OC (stereo not drawn) | – | – | – | – | – | – | – | – | Activity [9]: inactive; Activity [10]: inactive; Activity [11]: inactive
COc1cc(C2C3=C(COC3=O)Nc3cc4c(cc32)CCC4)cc2c1OCO2 (stereo not drawn) | 50 | 20 | 2 | Active | Active | Active | 264 | Active | –
COc1ccc(C2C3=C(COC3=O)Nc3cc4c(cc32)OCO4)cc1OC (stereo not drawn) | 2000 | 100 | 5 | Active | Active | Active | 596 | Active | EC50 [12]: 230 nM; IC50 [13]: 131 nM
COc1cccc(C2C3=C(O)OCC3=Nc3cc4c(cc32)OCO4)c1 (stereo not drawn) | 100 | 20 | 5 | – | – | – | – | – | –
COc1cc(C2C3=C(COC3=O)Nc3cc4c(c(OC)c32)OCO4)cc2c1OCO2 (stereo not drawn) | 2000 | 500 | 50 | – | – | – | 298 | – | inhibition [14]: Active
COc1cc(C2C3=C(COC3=O)Nc3ccccc32)cc2c1OCO2 (stereo not drawn) | 2000 | 200 | 20 | – | – | – | 534 | – | inhibition [14]: Active
O=C1OCC2=C1C(c1ccc3c(c1)OCO3)c1c(ccc3ccccc13)N2 (stereo not drawn) | >4000 | >4000 | >4000 | – | – | – | – | – | –
COc1cc(C2C3=C(COC3=O)Nc3cc4c(cc32)OCO4)cc(OC)c1OC (stereo not drawn) | 2000 | 500 | 50 | Active | Active | Active | 2.71 | Active | Activity [15]: Active; EC50 [12]: 16.2 nM; Activity [16]: Active; Activity [17]: inactive
COc1ccc(C2C3=C(COC3=O)Nc3[nH]ncc32)cc1 (stereo not drawn) | – | – | – | – | – | – | – | – | Activity [9]: inactive; Activity [10]: inactive; Activity [11]: inactive
COc1cc(-c2c3c(nc4c5c(ccc24)CCC5)COC3=O)cc2c1OCO2 | >5000 | >4000 | 100 | – | – | – | – | – | –
COc1c(C2C3=C(COC3=O)Nc3cn(C)nc32)cc2c(c1OC)OCO2 (stereo not drawn) | – | – | – | – | – | – | – | – | Activity [9]: inactive; Activity [10]: inactive; Activity [11]: inactive
COc1cc(C2C3=C(COC3=O)Nc3cc4c(cc32)OCO4)cc2c1OCO2 (racemic) | 50 | 50 | 5 | Active | Active | Active | 55.2 | Active | Activity [18]: Active; Activity [19]: Active
COC(=O)Nc1nc2cc(C(=O)c3cccs3)ccc2[nH]1 | – | – | – | – | – | – | – | – | Activity [15]: Active; Activity [16]: Active; Activity [17]: inactive
OC1=C2C(=Nc3cc4c(cc3C2c2ccccc2)OCO4)CO1 (stereo not drawn) | 100 | 20 | 5 | – | – | – | 63 | – | –
COc1cc(C2C3=C(COC3=O)Nc3cc4c(cc32)OCCO4)cc2c1OCO2 (stereo not drawn) | 100 | 50 | 5 | Active | Active | Active | 64.7 | Active | EC50 [12]: 119 nM
